The source made the active and inactive calls. No cut-off for these calls is given here.
How the values were obtained:
Mus musculus [1] = assay: Anticonvulsant activity in ip dosed albino Carworth Farms No.1 mouse assessed as protection against subcutaneous metrazol-induced seizure after 0.25 hrs; format: functional; details: albino Carworth Farms No.1, 0.25 h
In short: (§1)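 Mouse quantification at the time of peak effect, compound given i.p. in 0.5% methylcellulose. Groups of at least eight mice received varied doses until at least two points fell between 100 and 0% response. ED50 (MES, scMET) and TD50 (rotorod) with 95% CI by probit analysis (Finney). PI = TD50/ED50 MES.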

Mus musculus [2] = assay: Anticonvulsant activity in ip dosed albino Carworth Farms No.1 mouse assessed as protection against electric-current for 3 secs-induced seizure after 0.25 hrs by 6Hz minimal clonic seizure test; format: functional; details: albino Carworth Farms No.1, ip
Mus musculus [3] = assay: Anticonvulsant activity in ip dosed albino Carworth Farms No.1 mouse assessed as protection against maximal electroshock-induced seizure after 0.25 hrs; format: functional; details: albino Carworth Farms No.1, ip; in short: as §1
Rattus norvegicus [4] = assay: Anticonvulsant activity in po dosed albino Sprague-Dawley rat assessed as protection against subcutaneous metrazol-induced seizure after 0.25 hrs; format: functional
In short: (§2)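 Rats dosed orally, compound in 0.5% methylcellulose. MES at 150 mA, 60 Hz, 0.2 s; scMET with pentylenetetrazole 70 mg/kg s.c. plus 30 min observation; rotorod for toxicity.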

Mus musculus [5] = assay: Anticonvulsant activity in ip dosed albino Carworth Farms No.1 mouse assessed as time needs to show peak effect for protection against maximal electroshock-induced seizure; format: functional
Mus musculus [6] = assay: Anticonvulsant activity in ip dosed albino Carworth Farms No.1 mouse assessed as time needs to show peak effect for electric-current for 3 secs-induced seizure after 0.25 hrs by 6Hz minimal clonic seizure test; format: functional
Rattus norvegicus [7] = assay: Anticonvulsant activity in po dosed albino Sprague-Dawley rat assessed as time needs to show peak effect for protection against maximal electroshock-induced seizure after 0.25 hrs; format: functional; in short: as §2
[8] = Neurotoxicity in po dosed albino Sprague-Dawley rat assessed as motor impairment after 0.25 hrs by rotarod test; format: toxicity, organism-based; details: in vivo; in short: as §2
Mus musculus [9] = assay: Anticonvulsant activity in albino Carworth Farms No.1 mouse assessed as protection against subcutaneous metrazol-induced seizure at 100 mg/kg, ip after 0.5 hrs; format: functional, organism-based; set-up: dose 100 mg/kg
In short: (§3)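 Mouse scMET test. Compound given i.p. (30, 100 or 300 mg/kg) in 0.5% methylcellulose. Pentylenetetrazole 85 mg/kg (CD97) given s.c. at 0.5 or 4 h, then mice observed for 30 min. Protection is absence of clonic spasms; scored as protected/tested.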

Mus musculus [10] = assay: Neurotoxicity in albino Carworth Farms No.1 mouse assessed as motor impairment at 30 mg/kg, ip after 4 hrs by rotarod test; format: toxicity, organism-based; set-up: dose 30 mg/kg, route intraperitoneal; details: in vivo
In short: (§4)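 Rotorod neurotoxicity in mice at 6 r.p.m. Compound given i.p. (30, 100, 300 mg/kg) in 0.5% methylcellulose; tested at 30 min and 4 h. Impairment is inability to keep equilibrium on the rod for a given time; scored as impaired/tested.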

Mus musculus [11] = assay: Neurotoxicity in albino Carworth Farms No.1 mouse assessed as motor impairment at 30 mg/kg, ip after 0.5 hrs by rotarod test; format: toxicity, organism-based; set-up: dose 30 mg/kg, route intraperitoneal; details: in vivo; in short: as §4
Mus musculus [12] = assay: Anticonvulsant activity in albino Carworth Farms No.1 mouse assessed as protection against maximal electroshock-induced seizure at 30 mg/kg, ip after 4 hrs; format: functional, organism-based; set-up: dose 30 mg/kg
In short: (§5)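 Mouse MES test with compound given i.p. (30, 100 or 300 mg/kg) in 0.5% methylcellulose; tested at 0.5 and 4 h. Corneal stimulus of 50 mA at 60 Hz for 0.2 s, electrodes primed with 0.5% butacaine in 0.9% NaCl. Protection is abolition of hindlimb tonic extension; scored as protected/tested.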

Mus musculus [13] = assay: Neurotoxicity in albino Carworth Farms No.1 mouse assessed as motor impairment at 300 mg/kg, ip after 0.5 hrs by rotarod test; format: toxicity, organism-based; set-up: dose 300 mg/kg, route intraperitoneal; details: in vivo; in short: as §4
Mus musculus [14] = assay: Anticonvulsant activity in albino Carworth Farms No.1 mouse assessed as protection against maximal electroshock-induced seizure at 100 mg/kg, ip after 0.5 hrs; format: functional, organism-based; set-up: dose 100 mg/kg; in short: as §5
Mus musculus [15] = assay: Neurotoxicity in albino Carworth Farms No.1 mouse assessed as motor impairment at 100 mg/kg, ip after 0.5 hrs by rotarod test; format: toxicity, organism-based; set-up: dose 100 mg/kg, route intraperitoneal; details: in vivo; in short: as §4
Mus musculus [16] = assay: Neurotoxicity in albino Carworth Farms No.1 mouse assessed as motor impairment at 100 mg/kg, ip after 4 hrs by rotarod test; format: toxicity, organism-based; set-up: dose 100 mg/kg, route intraperitoneal; details: in vivo; in short: as §4
Mus musculus [17] = assay: Anticonvulsant activity in albino Carworth Farms No.1 mouse assessed as protection against maximal electroshock-induced seizure at 300 mg/kg, ip after 4 hrs; format: functional, organism-based; set-up: dose 300 mg/kg; in short: as §5
Mus musculus [18] = assay: Anticonvulsant activity in albino Carworth Farms No.1 mouse assessed as protection against subcutaneous metrazol-induced seizure at 100 mg/kg, ip after 4 hrs; format: functional, organism-based; set-up: dose 100 mg/kg; in short: as §3
Mus musculus [19] = assay: Anticonvulsant activity in albino Carworth Farms No.1 mouse assessed as protection against subcutaneous metrazol-induced seizure at 300 mg/kg, ip after 0.5 hrs; format: functional, organism-based; set-up: dose 300 mg/kg; in short: as §3
Mus musculus [20] = assay: Anticonvulsant activity in albino Carworth Farms No.1 mouse assessed as protection against electric-current for 3 secs-induced seizure at 100 mg/kg, ip after 2 hrs by 6Hz minimal clonic seizure test; format: functional, organism-based; set-up: dose 100 mg/kg
In short: (§6)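 6 Hz psychomotor seizure test in mice. Compound given i.p. as a suspension in 0.5% methylcellulose. Corneal stimulation at 32 mA, 0.2-ms monopolar rectangular pulses at 6 Hz for 3 s, from a constant-current device. Tests run 0.25–4 h after dosing. A mouse counted as protected if it resumed normal exploratory behaviour within 10 s; scored as protected/tested.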

Mus musculus [21] = assay: Anticonvulsant activity in albino Carworth Farms No.1 mouse assessed as protection against maximal electroshock-induced seizure at 30 mg/kg, ip after 0.5 hrs; format: functional, organism-based; set-up: dose 30 mg/kg; in short: as §5
Mus musculus [22] = assay: Anticonvulsant activity in albino Carworth Farms No.1 mouse assessed as protection against electric-current for 3 secs-induced seizure at 100 mg/kg, ip after 0.25 hrs by 6Hz minimal clonic seizure test; format: functional, organism-based; set-up: dose 100 mg/kg; in short: as §6
Mus musculus [23] = assay: Anticonvulsant activity in albino Carworth Farms No.1 mouse assessed as protection against maximal electroshock-induced seizure at 100 mg/kg, ip after 4 hrs; format: functional, organism-based; set-up: dose 100 mg/kg; in short: as §5
Mus musculus [24] = assay: Neurotoxicity in albino Carworth Farms No.1 mouse assessed as motor impairment at 100 mg/kg, ip after 2 hrs by rotarod test; format: toxicity, organism-based; set-up: dose 100 mg/kg, route intraperitoneal; details: in vivo
In short: (§7)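 Rotorod neurotoxicity in mice (18–25 g) following i.p. dosing of a suspension in 0.5% methylcellulose in water, tested at intervals between 0.25 and 4 h. Impairment was scored as failure to keep equilibrium on a 6 r.p.m. rod, reported as number impaired/number tested.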

Mus musculus [25] = assay: Neurotoxicity in albino Carworth Farms No.1 mouse assessed as motor impairment at 300 mg/kg, ip after 4 hrs by rotarod test; format: toxicity, organism-based; set-up: dose 300 mg/kg, route intraperitoneal; details: in vivo; in short: as §4
Mus musculus [26] = assay: Anticonvulsant activity in albino Carworth Farms No.1 mouse assessed as protection against electric-current for 3 secs-induced seizure at 100 mg/kg, ip after 1 hr by 6Hz minimal clonic seizure test; format: functional, organism-based; set-up: dose 100 mg/kg; in short: as §6
Mus musculus [27] = assay: Neurotoxicity in albino Carworth Farms No.1 mouse assessed as motor impairment at 100 mg/kg, ip after 1 hr by rotarod test; format: toxicity, organism-based; set-up: dose 100 mg/kg, route intraperitoneal; details: in vivo; in short: as §7
Mus musculus [28] = assay: Anticonvulsant activity in albino Carworth Farms No.1 mouse assessed as protection against subcutaneous metrazol-induced seizure at 30 mg/kg, ip after 0.5 hrs; format: functional, organism-based; set-up: dose 30 mg/kg; in short: as §3
Mus musculus [29] = assay: Anticonvulsant activity in albino Carworth Farms No.1 mouse assessed as protection against electric-current for 3 secs-induced seizure at 100 mg/kg, ip after 4 hrs by 6Hz minimal clonic seizure test; format: functional, organism-based; set-up: dose 100 mg/kg; in short: as §6
Mus musculus [30] = assay: Neurotoxicity in albino Carworth Farms No.1 mouse assessed as motor impairment at 100 mg/kg, ip after 0.25 hrs by rotarod test; format: toxicity, organism-based; set-up: dose 100 mg/kg, route intraperitoneal; details: in vivo; in short: as §7
Mus musculus [31] = assay: Anticonvulsant activity in albino Carworth Farms No.1 mouse assessed as protection against subcutaneous metrazol-induced seizure at 30 mg/kg, ip after 4 hrs; format: functional, organism-based; set-up: dose 30 mg/kg; in short: as §3
Mus musculus [32] = assay: Anticonvulsant activity in albino Carworth Farms No.1 mouse assessed as protection against maximal electroshock-induced seizure at 300 mg/kg, ip after 0.5 hrs; format: functional, organism-based; set-up: dose 300 mg/kg; in short: as §5
Mus musculus [33] = assay: Anticonvulsant activity in albino Carworth Farms No.1 mouse assessed as protection against subcutaneous metrazol-induced seizure at 300 mg/kg, ip after 4 hrs; format: functional, organism-based; set-up: dose 300 mg/kg; in short: as §3

Structure (SMILES)	ED50 (Mus musculus [1]) [mg/kg]	ED50 (Mus musculus [2]) [mg/kg]	ED50 (Mus musculus [3]) [mg/kg]	Activity (Mus musculus [9])	Activity (Mus musculus [10])	Activity (Mus musculus [11])	Activity (Mus musculus [12])	Activity (Mus musculus [13])	Activity (Mus musculus [14])	Activity (Mus musculus [15])	Activity (Mus musculus [17])	Activity (Mus musculus [18])	Activity (Mus musculus [19])	Activity (Mus musculus [21])	Activity (Mus musculus [23])	Activity (Mus musculus [25])	Activity (Mus musculus [28])	Activity (Mus musculus [31])	Activity (Mus musculus [32])	Activity (Mus musculus [33])	further results
COC[C@@H](NC(C)=O)C(=O)NCc1ccccc1 [LACOSAMIDE]	> 25	9.99	4.46																		ED50 (Rattus norvegicus [4]): > 250 mg/kg; Time (Mus musculus [5]): 0.5 h; Time (Mus musculus [6]): 0.5 h; Time (Rattus norvegicus [7]): 0.5 h; TD50 at 0.25 h [8]: > 500 mg/kg
O=C1[C@@H]2CCCN2[C@H](c2ccccc2)C(=O)N1CCc1ccccc1				inactive	Non-toxic	Non-toxic	inactive	Non-toxic	inactive	Non-toxic	inactive	inactive	inactive	inactive	inactive	Non-toxic	inactive	inactive	inactive	inactive	Activity (Mus musculus [16]): Non-toxic; Activity (Mus musculus [20]): inactive; Activity (Mus musculus [22]): inactive; Activity (Mus musculus [24]): Non-toxic; Activity (Mus musculus [26]): inactive; Activity (Mus musculus [27]): Non-toxic; Activity (Mus musculus [29]): inactive; Activity (Mus musculus [30]): Non-toxic
O=C1[C@@H]2CCCN2[C@H](c2ccccc2)C(=O)N1Cc1ccccc1				inactive	Non-toxic	Non-toxic	inactive	Non-toxic	inactive	Non-toxic	inactive	inactive	inactive	inactive	inactive	Non-toxic	inactive	inactive	inactive	inactive	
C[C@@H]1C(=O)NC(=O)[C@@H]2CCCN12				inactive	Non-toxic	Non-toxic	inactive	Non-toxic	inactive	Non-toxic	inactive	inactive	inactive	inactive	inactive	Non-toxic	inactive	inactive	inactive	inactive	
CCC1(c2ccccc2)C(=O)NC(=O)NC1=O [PHENOBARBITAL]	13.2	14.8	21.8																		ED50 (Rattus norvegicus [4]): 11.6 mg/kg; Time (Mus musculus [5]): 1 h; Time (Mus musculus [6]): 0.5 h; Time (Rattus norvegicus [7]): 5 h; TD50 at 0.25 h [8]: 61.1 mg/kg
Cl.O=C1[C@H](c2ccccc2)N2CCC[C@H]2C(=O)N1Cc1ccccc1				inactive	Non-toxic	Non-toxic	inactive	Non-toxic	inactive	Non-toxic	inactive	inactive	inactive	inactive	inactive	Non-toxic	inactive	inactive	Active	inactive	

— ChEMBL document CHEMBL1909525, “Synthesis and anticonvulsant activity of novel 2,6-diketopiperazine derivatives. Part 1: perhydropyrrole[1,2-a]pyrazines” (Eur J Med Chem, 2011)
